# Only some compounds are listed: those with a hit (about 2.8% of all), similar ones and a draw of the others.
# SR-BI HDL uptake = mouse SR-BI HDL lipid transfer inhibition; Q61009; ldlA[mSR-BI] CHO cells, DiI-HDL uptake fluorescence, 3 h; inhibition, % at 12.5 µM; 320,000 compounds, 0.96% hits;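 active = mean replicate inhibition of at least 70% and a set share of replicates each scoring 70 or more; inconclusive = meets just one of the two criteria; inactive = fails both criteria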;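 also: 0% = median of neutral control wells and 100% = median of positive control wells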
# Target sequence (Q61009 whole entry, looked up): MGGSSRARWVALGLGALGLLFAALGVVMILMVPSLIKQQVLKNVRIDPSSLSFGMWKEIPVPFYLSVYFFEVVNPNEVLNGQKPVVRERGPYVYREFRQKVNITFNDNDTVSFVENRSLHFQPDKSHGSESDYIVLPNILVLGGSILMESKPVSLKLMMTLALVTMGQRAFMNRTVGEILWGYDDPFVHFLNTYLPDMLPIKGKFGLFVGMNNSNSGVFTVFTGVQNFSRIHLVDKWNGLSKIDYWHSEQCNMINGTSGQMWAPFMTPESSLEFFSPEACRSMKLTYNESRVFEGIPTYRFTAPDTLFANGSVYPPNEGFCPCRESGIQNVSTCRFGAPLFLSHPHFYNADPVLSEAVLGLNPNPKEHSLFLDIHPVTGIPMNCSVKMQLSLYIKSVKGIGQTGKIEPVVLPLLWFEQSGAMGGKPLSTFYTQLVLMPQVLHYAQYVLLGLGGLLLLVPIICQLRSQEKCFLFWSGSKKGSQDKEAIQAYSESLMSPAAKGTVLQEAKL
# CAL PDZ FP-1 = human CAL PDZ-peptide interaction inhibition; Q9HD26; purified CAL PDZ, TMR-peptide fluorescence polarization, 1 h; inhibition, % at 20 µM; 330,000 compounds, 0.02% hits; AID 504414;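 active = highest replicate inhibition of at least 40%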;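 also: plate controls were DMSO neutral control wells for no effect and unlabeled competitor peptide control wells for full effect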
#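 System: tagged CAL PDZ domain. Schedule: 1 h room-temperature incubation prior to read. Signal: fluorescence polarization (mP). Measure: percent inhibition from loss of millipolarization.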
# CAL PDZ FP-2 = CAL PDZ (human) peptide binding inhibition. AID 602252. Q9HD26. inhibition, % at 24.9 µM. 300,000 compounds, 0.92% hits. purified CAL PDZ, TMR-peptide fluorescence polarization, 1 h;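 active = mean inhibition of at least 30% with at least half of replicates also reaching 30%; inconclusive = no clear call, values can overlap the other calls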;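 also: 0% = DMSO neutral control and 100% = excess unlabeled competitor peptide PRC23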
# dFosB act = enhances mouse delta FosB homodimer DNA binding; P13346; purified delta FosB, TAMRA-CDK5 oligo fluorescence polarization; percent of positive-control signal above neutral wells; activation, % at 25 µM; 340,000 compounds, 0.99% hits;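 active = mean activation above about 17%, with every replicate also reaching it, limit read from the data, passing the limit was not always enough; inconclusive = only one of the two conditions met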
# SR-BI DiI-HDL act = activators of SR-BI mediated HDL lipid uptake; CHO ldlA[mSR-BI] cells, DiI-HDL uptake fluorescence, 3 h; 100 = double the neutral-control signal; activation, % at 12.5 µM; 320,000 compounds, 0.096% hits;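 active = mean replicate activation of at least 60% and every replicate at or above 60%; inconclusive = mean or all-replicate condition met, but not both; inactive = mean below 60% and not all replicates reaching 60%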;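 also: 0% = median plate neutral-control signal and 100% = twice that signal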
#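 Test system: SR-BI-overexpressing, LDLR-lacking CHO cells; Medium: Ham's F12 with 0.5% BSA, HEPES 25 mM, pH 7.4; Schedule: 3 h, 37 °C; Technique: bottom-read fluorescence, 550/595 nm.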
# The depositor's hits bear a star; ? = inconclusive; · = no result shown.
SMILES,SR-BI HDL uptake,CAL PDZ FP-1,CAL PDZ FP-2,dFosB act,SR-BI DiI-HDL act
O=C(CC(=O)c1ccccc1)CC(O)(C=Cc1ccccc1)c1ccccc1 (centres undefined),14.4,0.2,51.8*,-10.5,-14.4
CCCNC(=O)c1cc(S(=O)(=O)N2CCc3ccccc32)ccc1F,24.3,-1.8,·,-2.2,-24.3
Cc1ccc(C(=O)NNC(=O)CSc2nnc3c(n2)[nH]c2ccc(F)cc23)cc1,-9.6,-3.1,-5.4,-0.6,9.6
Cc1nc(N2CCCCC2C)c2c(C)c(C(=O)Nc3cccc(C(F)(F)F)c3)sc2n1 (centres undefined),73.6*,-1.9,-3.0,-10.3,-73.6
COc1ccccc1CNC(=O)COC(=O)CC1CC2CCC1C2 (centres undefined),-17.6,-0.4,80.3*,-8.5,17.6
Clc1ccc(-c2csc(N/N=C/c3ccc4c(c3)OCO4)n2)cc1,109.0*,-2.4,0.8,-6.4,-109.0
CCc1cc2c(COC(=O)c3cc(S(=O)(=O)N4CCOCC4)ccc3F)cc(=O)oc2cc1O,77.5*,0.9,-6.3,0.2,-77.5
Cc1nnc(N2CCC(C(=O)N3CCCCC3)CC2)c2nn(-c3ccc(Cl)cc3)c(C)c12,46.3,-3.7,-3.8,-11.4,-46.4
O=C1CC(c2ccccc2)=C(c2ccccc2)C1,-13.2,50.2*,-4.1,-6.8,13.2
O=C(c1ccc(Cl)c(S(=O)(=O)N2CCc3ccccc32)c1)N1CCN(c2ccccc2O)CC1,47.1,-0.7,-2.3,-13.7,-47.1
Cc1onc(-c2ccc(Cl)cc2Cl)c1-c1csc(N/N=C/c2ccccc2)n1,32.3,-0.6,54.2*,-9.9,-32.3
CC(C)c1ccc2c(c1)C1(NN=C(c3ccccc3)S1)C(=O)N2 (centres undefined),106.2*,-0.3,-1.4,-9.0,-106.1
CCc1ccc(OCc2cccc(C(=O)N/N=C\c3cnn(C)c3C)c2)cc1,91.5*,0.8,-3.0,-6.3,-91.5
O=C(Cc1ccc(-n2c(=O)c3sccc3n(CC(=O)Nc3ccccc3)c2=O)cc1)NCc1ccco1,5.8,-0.6,-1.8,73.3*,-5.8
COc1cc2c(cc1OC)CN(C1CCC(C(C)(C)C)CC1)CC2 (centres undefined),-19.1,-1.6,1.6,-0.9,19.1
Cc1ccc(SCC(=O)Nc2ccccc2N2CCOCC2)cc1,8.1,-0.3,47.9*,-10.5,-8.1
O=C(O)CCc1[nH]c2ccccc2c1Sc1ccccc1,-18.0,-0.3,-6.1,1.9,18.0
Cc1ccc(-n2c(C)cc(/C=N/NC(=O)c3ccncc3)c2C)cc1,29.6,-0.1,1.3,-7.7,-29.6
Cn1c(=O)c([N+](=O)[O-])c(NCc2ccccc2)c2ccccc21,2.7,-2.8,-1.8,-2.2,·
CC(=O)c1nccs1,4.1,0.1,32.5*,0.3,-4.1
COc1ccc(NC(=O)CCCNC(=O)Cn2cnc3sc(C)c(C)c3c2=O)cc1Cl,·,-2.3,-2.5,-2.9,·
COc1cc(-c2noc(C)c2/C=C/c2ccc(OC(C)=O)cc2)cc(OC)c1OC,74.9*,-1.0,-4.5,4.0,-74.9
Cc1nn(-c2ccccc2)c(C)c1C(=O)OCc1ccc(C#N)cc1,18.1,-1.0,-0.7,-24.0,-18.1
CCN(CC)c1ccc(S(=O)(=O)Nc2cc(Cl)ccc2Cl)cc1NC(=S)NC(=O)C1CCCC1,-33.0,-0.4,-5.0,-11.6,33.0
CC(C)CCC(CCNCc1ccccn1)c1ccc(Cl)cc1 (centres undefined),-8.3,-1.2,1.4,-1.4,8.3
SMILES,SR-BI HDL uptake,CAL PDZ FP-1,CAL PDZ FP-2,dFosB act,SR-BI DiI-HDL act
CCOc1ccc(C2c3c(oc4cc(C)c(C)cc4c3=O)C(=O)N2CCCN(C)C)cc1OC (centres undefined),-4.6,-0.9,-2.1,28.7*,4.6
COc1ccc(CCNC(=O)CCCn2c(=O)[nH]c3cc(OC)c(OC)cc3c2=O)cc1OC,-9.9,-1.6,-1.2,-7.2,9.9
Cc1ccccc1NC(=O)c1cc([N+](=O)[O-])ccc1NCCN1C(=O)CCC1=O,-19.3,-2.8,3.0,-6.2,19.3
O=C(CSc1nnc(NC(=O)C2CC(=O)N(c3ccc(F)cc3)C2)s1)NCC1CCCO1 (centres undefined),21.2,-1.1,-2.4,-3.0,-21.2
COc1cccc(-n2cc(C(=O)NC(C)C)c3ccccc3c2=O)c1,-4.0,-0.3,-1.0,-3.7,4.0
COc1ccc(NC(=O)Nc2cccc3ccccc23)cc1OC,50.9,-1.8,·,4.1,-50.9
Cc1ccccc1C(=O)c1cccn1CC(=O)NCc1ccccc1Cl,4.0,0.1,·,-0.8,-4.0
CCOc1ccc(NC(=O)CS(=O)CC(=O)NC2CCCc3ccccc32)cc1 (centres undefined),74.1*,·,2.0,-4.0,-74.1
CN(C)CCNC(=O)c1cccc2[nH]c(-c3ccncc3)nc12,-28.6,-0.4,-3.7,38.2*,28.6
CN(C)c1ccc(C(=O)NNC(=O)Nc2ccccc2)cc1,-9.7,-0.8,-5.1,6.9,9.7
O=C(c1ccc(S(=O)(=O)N2CCCC2)cc1)N1CCCc2ccccc21,77.5*,-0.9,-2.2,-10.3,-77.5
Cc1nn(-c2ccccc2)c(C)c1/C=N\N1CCN(c2ccc(Cl)cc2)CC1,79.9*,-0.3,-2.3,-2.2,-79.9
Cc1ccc(CSc2ccc(S(=O)(=O)N3CCOCC3)cn2)cc1,-15.0,0.3,·,-3.6,15.0
Cc1cccc(NS(=O)(=O)c2ccc(C)c(C(=O)NCC(c3cccs3)N3CCOCC3)c2)c1 (centres undefined),-1.0,-0.7,-1.0,-10.3,1.0
NS(=O)(=O)c1ccc(CCNC(=O)COC(=O)C2CCC2)cc1,-26.0,-1.0,47.1*,-0.9,26.0
COc1ccc(S(=O)(=O)Nc2ccc(F)c(F)c2)cc1C(=O)N1CCOCC1,1.2,-2.0,0.1,-8.3,-1.2
COc1ccccc1OCC(=O)Nc1ccc(NC(=O)COc2ccccc2OC)cc1,91.5*,-0.8,-1.2,-8.0,-91.5
CC(NC(=O)C(=O)N/N=C\c1ccc([N+](=O)[O-])cc1)c1ccccc1 (centres undefined),1.0,-0.4,39.9*,3.5,-1.0
O=C(O)c1ccccc1NS(=O)(=O)c1cccc(-n2sc3ccccc3c2=O)c1,44.7,0.0,33.6*,-6.8,-44.7
COc1ccc(OC)c(NC(=O)CCNS(=O)(=O)c2cc(Br)cnc2N)c1,17.1,-0.3,0.0,-4.6,-17.1
CN(C)CCCCOc1ccc(Br)cc1Cl,-6.9,-3.4,83.5*,-6.4,6.9
CCN(CC)CCC(=O)Nc1cccc2c1C(=O)c1ccccc1C2=O,18.8,-1.1,·,35.0*,-18.8
COc1cc(/C=N/n2c(-c3ccc4c(c3)NC(=O)CO4)csc2=Nc2cccc(C)c2)ccc1O,82.7*,0.7,-0.6,-13.1,-82.7
O=c1ccnc(Nc2ccc([N+](=O)[O-])cc2)[nH]1,-40.5,-0.6,-3.2,3.2,40.5

# High-throughput results deposited in PubChem BioAssay by Broad Institute.
